Values after ≈ are worked out from the molar mass of the structure shown. Active and inactive are the calls of the source. The calls are words filed in the database; no cut-off is given here.
Key:
HeLa = assay: In vitro cytostatic activity against human HeLa cells assessed as cell growth after 72 hrs by colorimetric method; type: functional; settings: read-out: ED50 (the source's name)
Summary of the method: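 HeLa cells at 10⁵ cells/mL in Eagle's minimal medium with 10% fetal calf serum, Leighton tubes, 37 °C. Compound added 2-3 h after attachment, suspended in sterile saline with 0.05% Tween 80 (10% of final volume). Incubated 72 h at 37 °C. Growth measured as cell protein by the Oyama-Eagle colorimetric method. 6-Mercaptopurine was the positive control. ED50 in μg/mL.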

Mus musculus [1] = assay: In vivo cytostatic activity against mouse Ehrlich carcinoma ascites allografted in ip dosed ICR swiss mouse assessed as median survival time administered qd for 9 days beginning 24 hrs after tumor implantation; type: functional, organism-based
Summary of the method: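 Female ICR Swiss mice (19-22 g) carrying Ehrlich ascites carcinoma, following NCI protocols 1100/1200. Compound suspended in 0.9% NaCl with 0.5% Tween 80 and given ip at 0.4 mL, once daily for 9 days starting 24 h after implantation. Groups of 6 treated and 30 control mice. 5-Fluorouracil at 20 mg/kg was the positive control. T/C = median survival of treated over control, ×100.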

[2] = In vivo cytostatic activity against mouse Ehrlich carcinoma ascites allografted in ICR swiss mouse assessed as median survival time at 100 mg/kg, ip administered qd for 9 days beginning 24 hrs after tumor implantation relative to control; type: functional; settings: route intraperitoneal
Summary of the method: (§1)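 Female ICR Swiss mice (19-22 g) bearing Ehrlich ascites carcinoma, per NCI protocols 1100/1200; compound suspended in 0.9% NaCl with 0.5% Tween 80, given ip at 0.4 mL once daily for 9 days from 24 h post-implant. Groups of 6 treated vs 30 controls; 5-fluorouracil 20 mg/kg/injection as positive control. T/C = treated/control median survival time as percentage.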

Mus musculus [3] = assay: Toxicity in ICR swiss mouse allografted with mouse Ehrlich carcinoma ascites assessed as change in body weight at 100 mg/kg, ip administered qd for 9 days beginning 24 hrs after tumor implantation; type: organism-based; parameters: dose 100 mg/kg, route intraperitoneal; settings: in vivo
Summary of the method: (§2)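 Female ICR Swiss mice (19-22 g) carrying Ehrlich ascites carcinoma. Compound suspended in 0.9% NaCl with 0.5% Tween 80 and given ip at 0.4 mL, once daily for 9 days starting 24 h after implantation. Groups of 6 treated and 30 control mice. Read-out is the weight difference in grams between treated and control animals.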

P388 = assay: In vivo cytostatic activity against mouse P388 cells allografted in mouse assessed as increase in host life span at 50 mg/kg; type: functional
Mus musculus [4] = assay: Toxicity in ICR swiss mouse allografted with mouse Ehrlich carcinoma ascites assessed as change in body weight at 75 mg/kg, ip administered qd for 9 days beginning 24 hrs after tumor implantation; type: organism-based; parameters: dose 75 mg/kg, route intraperitoneal; settings: in vivo; summary of the method: as §2
[5] = In vivo cytostatic activity against mouse Ehrlich carcinoma ascites allografted in ICR swiss mouse assessed as median survival time at 75 mg/kg, ip administered qd for 9 days beginning 24 hrs after tumor implantation relative to control; type: functional; settings: route intraperitoneal; summary of the method: as §1

| SMILES | EC50 (HeLa) [µg/mL] | Activity (Mus musculus [1]) | other results |
| --- | --- | --- | --- |
| CC(=O)N[C@@H]1[C@@H](OC(C)=O)[C@H](OC(C)=O)[C@@H](COC(C)=O)O[C@H]1n1nncc1CCl | 25 (≈ 55.9 µM) |  |  |
| ClCc1cn(Cc2ccccc2)nn1 | 18 (≈ 86.7 µM) |  |  |
| CC(=O)OC[C@H]1O[C@@H](n2cc(CI)nn2)[C@H](OC(C)=O)[C@@H](OC(C)=O)[C@@H]1OC(C)=O | 2 (≈ 3.71 µM) | Active | T/C [2]: 195%; Activity (Mus musculus [3]): -1.1 g |
| Sc1ncnc2nc[nH]c12 [MERCAPTOPURINE ANHYDROUS] | 0.1 (≈ 0.657 µM) |  |  |
| BrCc1cn(Cc2ccccc2)nn1 | 2 (≈ 7.93 µM) | inactive |  |
| CC(=O)OC[C@H]1O[C@@H](n2nnc(CBr)c2CBr)[C@H](OC(C)=O)[C@@H](OC(C)=O)[C@@H]1OC(C)=O | 3 (≈ 5.13 µM) | inactive |  |
| CC(=O)OC[C@H]1O[C@@H](n2nncc2CBr)[C@H](OC(C)=O)[C@@H](OC(C)=O)[C@@H]1OC(C)=O | 4 (≈ 8.13 µM) | inactive |  |
| CC(=O)OC[C@H]1O[C@@H](n2nncc2CCl)[C@H](OC(C)=O)[C@@H](OC(C)=O)[C@@H]1OC(C)=O | 25 (≈ 55.8 µM) |  |  |
| CC(=O)N[C@@H]1[C@@H](OC(C)=O)[C@H](OC(C)=O)[C@@H](COC(C)=O)O[C@H]1n1nncc1CO | > 100 |  |  |
| CC(=O)N[C@@H]1[C@@H](OC(C)=O)[C@H](OC(C)=O)[C@@H](COC(C)=O)O[C@H]1n1cc(CCl)nn1 | 20 (≈ 44.8 µM) |  |  |
| CC(=O)N[C@@H]1[C@@H](OC(C)=O)[C@H](OC(C)=O)[C@@H](COC(C)=O)O[C@H]1n1cc(CBr)nn1 | 20 (≈ 40.7 µM) |  |  |
| ICc1cn(Cc2ccccc2)nn1 | 2 (≈ 6.69 µM) | inactive |  |
| CC(=O)N[C@@H]1[C@@H](OC(C)=O)[C@H](OC(C)=O)[C@@H](COC(C)=O)O[C@H]1n1cc(CO)nn1 | > 100 |  |  |
| CC(=O)OC[C@H]1O[C@@H](n2cc(CBr)nn2)[C@H](OC(C)=O)[C@@H](OC(C)=O)[C@@H]1OC(C)=O | 3.5 (≈ 7.11 µM) | Active | T/C (P388): 163%; Activity (Mus musculus [4]): -0.5 g; T/C [5]: 145% |
| CC(=O)OC[C@H]1O[C@@H](n2nnc(CCl)c2CCl)[C@H](OC(C)=O)[C@@H](OC(C)=O)[C@@H]1OC(C)=O | 6 (≈ 12.1 µM) |  |  |
| CC(=O)OC[C@H]1O[C@@H](n2nnc(CO)c2CO)[C@H](OC(C)=O)[C@@H](OC(C)=O)[C@@H]1OC(C)=O | > 100 |  |  |
| CC(=O)OC[C@H]1O[C@@H](n2cc(CCl)nn2)[C@H](OC(C)=O)[C@@H](OC(C)=O)[C@@H]1OC(C)=O | 37 (≈ 82.6 µM) |  |  |
| CC(=O)N[C@@H]1[C@@H](OC(C)=O)[C@H](OC(C)=O)[C@@H](COC(C)=O)O[C@H]1n1nnc(CO)c1CO | > 100 |  |  |
| FCc1cn(Cc2ccccc2)nn1 | > 100 |  |  |
